# Residues, ends and D or L forms follow the SMILES beside them.
# Tests used:
# [1] = Retention time of the compound measured over 30 mins at flow rate of 1 mL/min by HPLC; format: physicochemical; details: 0.5 h
# Procedure, shortened: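 Reversed-phase analytical HPLC or LC−MS on a SymmetryShield RP18 column (5 μm, 4.6 × 150 mm). Gradient 10−60% B over 30 min at 1 mL/min; A = 0.1% TFA in water, B = 0.1% TFA in acetonitrile.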
# [2] = target: Sodium channel protein type 9 subunit alpha (Homo sapiens, UniProt Q15858); assay: Inhibition of human Nav1.7 expressed in HEK-293 cells at -130 to -110 mV holding potential by whole-cell voltage clamp analysis; format: cell-based, HEK293
# [3] = Retention time of the compound measured over 15 mins at flow rate of 1 mL/min by HPLC
# [4] = test system: HEK293; assay: Selectivity ratio of IC50 for rat Nav1.2 expressed in HEK-293 cells to IC50 for human Nav1.7 expressed in HEK-293 cells; format: cell-based
# Chain of Sodium channel protein type 9 subunit alpha (Q15858 whole entry): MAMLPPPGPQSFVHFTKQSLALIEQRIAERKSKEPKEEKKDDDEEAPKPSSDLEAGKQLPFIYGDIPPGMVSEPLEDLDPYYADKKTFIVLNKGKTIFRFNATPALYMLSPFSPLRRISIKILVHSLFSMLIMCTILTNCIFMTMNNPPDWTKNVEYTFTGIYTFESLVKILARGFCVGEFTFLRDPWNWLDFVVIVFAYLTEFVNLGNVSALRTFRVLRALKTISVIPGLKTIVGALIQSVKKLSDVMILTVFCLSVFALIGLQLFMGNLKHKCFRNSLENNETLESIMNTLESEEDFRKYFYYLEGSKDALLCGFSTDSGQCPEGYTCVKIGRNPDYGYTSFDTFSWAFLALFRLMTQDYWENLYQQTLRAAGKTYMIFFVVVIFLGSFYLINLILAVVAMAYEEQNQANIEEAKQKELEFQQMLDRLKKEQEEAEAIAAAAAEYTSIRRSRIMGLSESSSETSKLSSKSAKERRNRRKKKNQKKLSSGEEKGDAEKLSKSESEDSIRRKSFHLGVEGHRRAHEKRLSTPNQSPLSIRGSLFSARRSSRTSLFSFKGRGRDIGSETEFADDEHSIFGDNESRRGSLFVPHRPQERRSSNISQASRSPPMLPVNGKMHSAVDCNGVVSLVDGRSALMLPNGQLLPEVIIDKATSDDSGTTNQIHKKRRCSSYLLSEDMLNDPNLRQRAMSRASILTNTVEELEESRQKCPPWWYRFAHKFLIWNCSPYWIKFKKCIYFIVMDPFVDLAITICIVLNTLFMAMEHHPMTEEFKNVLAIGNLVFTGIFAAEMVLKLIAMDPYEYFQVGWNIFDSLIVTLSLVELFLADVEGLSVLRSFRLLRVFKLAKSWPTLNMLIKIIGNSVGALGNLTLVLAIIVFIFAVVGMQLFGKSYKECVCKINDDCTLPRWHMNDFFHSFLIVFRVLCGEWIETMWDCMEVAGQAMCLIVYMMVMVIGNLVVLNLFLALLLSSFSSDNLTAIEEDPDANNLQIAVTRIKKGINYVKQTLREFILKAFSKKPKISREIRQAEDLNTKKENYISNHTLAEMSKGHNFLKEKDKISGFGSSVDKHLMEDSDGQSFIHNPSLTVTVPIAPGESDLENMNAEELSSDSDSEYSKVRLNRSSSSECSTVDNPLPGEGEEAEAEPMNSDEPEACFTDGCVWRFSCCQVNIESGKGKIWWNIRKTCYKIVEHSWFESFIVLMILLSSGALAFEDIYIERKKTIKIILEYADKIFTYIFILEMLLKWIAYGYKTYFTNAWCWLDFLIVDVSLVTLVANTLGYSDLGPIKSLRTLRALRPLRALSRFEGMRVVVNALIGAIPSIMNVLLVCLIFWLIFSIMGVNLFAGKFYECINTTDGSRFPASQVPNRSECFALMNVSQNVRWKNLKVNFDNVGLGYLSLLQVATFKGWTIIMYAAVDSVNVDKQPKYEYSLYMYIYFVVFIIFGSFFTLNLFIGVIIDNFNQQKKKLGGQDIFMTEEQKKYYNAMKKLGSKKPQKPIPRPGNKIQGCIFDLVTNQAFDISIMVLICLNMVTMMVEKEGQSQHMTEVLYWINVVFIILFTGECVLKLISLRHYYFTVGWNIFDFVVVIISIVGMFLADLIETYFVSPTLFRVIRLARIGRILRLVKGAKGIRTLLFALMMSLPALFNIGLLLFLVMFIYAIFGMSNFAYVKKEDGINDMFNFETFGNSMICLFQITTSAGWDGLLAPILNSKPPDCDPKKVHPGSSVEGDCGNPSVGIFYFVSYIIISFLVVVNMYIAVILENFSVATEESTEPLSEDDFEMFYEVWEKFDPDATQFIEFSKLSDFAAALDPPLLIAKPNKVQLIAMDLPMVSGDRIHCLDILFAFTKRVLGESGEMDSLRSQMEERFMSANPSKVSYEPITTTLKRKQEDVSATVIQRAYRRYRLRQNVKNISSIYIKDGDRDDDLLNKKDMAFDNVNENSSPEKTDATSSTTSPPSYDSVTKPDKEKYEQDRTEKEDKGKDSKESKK
SMILES,Retention_time [1] [min],IC50 [2] [nM],Retention_time [3] [min],Ratio IC50 [4]
CSCC[C@@H]1NC(=O)[C@H](Cc2c[nH]c3ccccc23)NC(=O)[C@H](CCCCN)NC(=O)[C@H](CCC(N)=O)NC(=O)[C@@H](NC(=O)[C@@H](N)Cc2ccc(O)cc2)CSSC[C@@H]2NC(=O)[C@@H]3CSSC[C@@H](C(=O)N[C@@H](CCCCN)C(=O)N[C@@H](CCCCN)C(=O)N[C@@H](CCCCN)C(=O)N[C@@H](CC(C)C)C(=O)N[C@@H](Cc4c[nH]c5ccccc45)C(=O)O)NC(=O)[C@H](Cc4c[nH]c5ccccc45)NC(=O)[C@H](CC(C)C)NC(=O)[C@H](CCC(=O)O)NC(=O)[C@H](CSSC[C@H](NC(=O)[C@H]([C@@H](C)O)NC(=O)[C@H](Cc4c[nH]c5ccccc45)NC1=O)C(=O)N[C@@H](CC(=O)O)C(=O)N[C@@H](CO)C(=O)N[C@@H](CCC(=O)O)C(=O)N[C@@H](CCCNC(=N)N)C(=O)N[C@@H](CCCCN)C(=O)N3)NC(=O)[C@H](C(C)C)NC(=O)[C@H](Cc1ccc(O)cc1)NC(=O)CNC(=O)[C@H](CCC(=O)O)NC2=O,14.36,> 3000,9.09,
"CSCC[C@@H]1NC(=O)[C@H](Cc2c[nH]c3ccccc23)NC(=O)[C@H](CCCCN)NC(=O)[C@H](CCC(N)=O)NC(=O)[C@@H](NC(=O)[C@@H](N)Cc2ccc(O)cc2)CSSC[C@@H]2NC(=O)[C@@H]3CSSC[C@@H](C(=O)N[C@@H](CCCCN)C(=O)N[C@@H](CCCCN)C(=O)N[C@@H](CCCCN)C(=O)N[C@@H](CC(C)C)C(=O)N[C@@H](Cc4c[nH]c5ccccc45)C(=O)O)NC(=O)[C@H](Cc4c[nH]c5ccccc45)NC(=O)[C@H](CC(C)C)NC(=O)[C@H](CCCNC(=N)N)NC(=O)[C@H](CSSC[C@H](NC(=O)[C@H]([C@@H](C)O)NC(=O)[C@H](Cc4c[nH]c5ccccc45)NC1=O)C(=O)N[C@@H](CC(=O)O)C(=O)N[C@@H](CCC(=O)O)C(=O)N[C@@H](CCC(=O)O)C(=O)N[C@@H](CCCNC(=N)N)C(=O)N[C@@H](CCCCN)C(=O)N3)NC(=O)[C@H](C(C)C)NC(=O)[C@H](CC(C)C)NC(=O)CNC(=O)[C@H](CCC(=O)O)NC2=O (HELM PEPTIDE1{Y.C.Q.K.W.M.W.T.C.D.E.E.R.K.C.C.E.G.L.V.C.R.L.W.C.K.K.K.L.W}$PEPTIDE1,PEPTIDE1,2:R3-16:R3|PEPTIDE1,PEPTIDE1,9:R3-21:R3|PEPTIDE1,PEPTIDE1,15:R3-25:R3$$$V2.0)",14.78,293,8.66,
"CC[C@H](C)[C@H](NC(=O)[C@@H](NC(=O)[C@H](CCCCN)NC(=O)[C@H](CCCCN)NC(=O)[C@H](CCCCN)NC(=O)[C@@H]1CSSC[C@@H]2NC(=O)[C@H](CCCCN)NC(=O)[C@H](CCCNC(=N)N)NC(=O)[C@H](C)NC(=O)[C@H](CO)NC(=O)[C@H](CC(=O)O)NC(=O)[C@@H]3CSSC[C@H](NC(=O)[C@H](C(C)C)NC(=O)[C@H](CC(C)C)NC(=O)CNC(=O)[C@H](CCC(=O)O)NC(=O)[C@H](CSSC[C@H](NC(=O)[C@@H](N)Cc4ccc(O)cc4)C(=O)N[C@@H](CCC(N)=O)C(=O)N[C@@H](CCCCN)C(=O)N[C@@H](Cc4c[nH]c5ccccc45)C(=O)N[C@@H](CCSC)C(=O)N[C@@H](Cc4c[nH]c5ccccc45)C(=O)N[C@@H]([C@@H](C)O)C(=O)N3)NC2=O)C(=O)N[C@@H](CCCNC(=N)N)C(=O)N[C@@H](CC(C)C)C(=O)N[C@@H](Cc2c[nH]c3ccccc23)C(=O)N1)C(C)C)C(=O)O (HELM PEPTIDE1{Y.C.Q.K.W.M.W.T.C.D.S.A.R.K.C.C.E.G.L.V.C.R.L.W.C.K.K.K.V.I}$PEPTIDE1,PEPTIDE1,2:R3-16:R3|PEPTIDE1,PEPTIDE1,9:R3-21:R3|PEPTIDE1,PEPTIDE1,15:R3-25:R3$$$V2.0)",14.79,4,9,
"CC[C@H](C)[C@H](NC(=O)[C@](C)(CC(C)C)NC(=O)[C@H](CCCCN)NC(=O)[C@H](CCCCN)NC(=O)[C@H](CCCCN)NC(=O)[C@@H]1CSSC[C@@H]2NC(=O)[C@H](CCCCN)NC(=O)[C@H](CCCNC(=N)N)NC(=O)[C@H](C)NC(=O)[C@H](CO)NC(=O)[C@H](CC(=O)O)NC(=O)[C@@H]3CSSC[C@H](NC(=O)[C@H](C(C)C)NC(=O)[C@H](CC(C)C)NC(=O)CNC(=O)[C@H](CCC(=O)O)NC(=O)[C@H](CSSC[C@H](NC(=O)[C@@H](N)Cc4ccc(O)cc4)C(=O)N[C@@H](CCC(N)=O)C(=O)N[C@@H](CCCCN)C(=O)N[C@@H](Cc4c[nH]c5ccccc45)C(=O)N[C@@H](CCSC)C(=O)N[C@@H](Cc4c[nH]c5ccccc45)C(=O)N[C@@H]([C@@H](C)O)C(=O)N3)NC2=O)C(=O)N[C@@H](CCCNC(=N)N)C(=O)N[C@@H](CC(C)C)C(=O)N[C@@H](Cc2c[nH]c3ccccc23)C(=O)N1)C(=O)O (HELM PEPTIDE1{Y.C.Q.K.W.M.W.T.C.D.S.A.R.K.C.C.E.G.L.V.C.R.L.W.C.K.K.K.[CC(C)C[C@](C)(N[*:1])C(=O)[*:2]].I}$PEPTIDE1,PEPTIDE1,2:R3-16:R3|PEPTIDE1,PEPTIDE1,9:R3-21:R3|PEPTIDE1,PEPTIDE1,15:R3-25:R3$$$V2.0)",14.87,,9.03,34.2
"[H][C@]12CSSC[C@@H](C(=O)N[C@@H](CCCCN)C(=O)N[C@@H](CCCCN)C(=O)N[C@@H](CCCCN)C(=O)N[C@@](C)(CC(C)C)C(=O)N[C@@H](Cc3c[nH]c4ccccc34)C(=O)O)NC(=O)[C@H](Cc3c[nH]c4ccccc34)NC(=O)[C@H](CC(C)C)NC(=O)[C@H](CCCNC(=N)N)NC(=O)[C@]3([H])CSSC[C@]([H])(NC(=O)[C@]([H])([C@@H](C)O)NC(=O)[C@H](Cc4c[nH]c5ccccc45)NC(=O)[C@H](CCSC)NC(=O)[C@H](Cc4c[nH]c5ccccc45)NC(=O)[C@H](CCCCN)NC(=O)[C@H](CCC(N)=O)NC(=O)[C@@H](NC(=O)[C@@H](N)Cc4ccc(O)cc4)CSSC[C@]([H])(NC1=O)C(=O)N[C@@H](CCC(=O)O)C(=O)NCC(=O)N[C@@H](CC(C)C)C(=O)N[C@@H](C(C)C)C(=O)N3)C(=O)N[C@@H](CC(=O)O)C(=O)N[C@@H](CO)C(=O)N[C@@H](C)C(=O)N[C@@H](CCCNC(=N)N)C(=O)N[C@@H](CCCCN)C(=O)N2 (HELM PEPTIDE1{Y.C.Q.K.W.M.W.T.C.D.S.A.R.K.C.C.E.G.L.V.C.R.L.W.C.K.K.K.[CC(C)C[C@](C)(N[*:1])C(=O)[*:2]].W}$PEPTIDE1,PEPTIDE1,2:R3-16:R3|PEPTIDE1,PEPTIDE1,9:R3-21:R3|PEPTIDE1,PEPTIDE1,15:R3-25:R3$$$V2.0)",15.29,,9.28,3.5
"[H][C@]12CSSC[C@@H](C(=O)N[C@@H](CCCCN)C(=O)N[C@@H](CCCCN)C(=O)N[C@@H](CCCCN)C(=O)N(C)[C@@H](CC(C)C)C(=O)N[C@H](C(=O)O)[C@@H](C)CC)NC(=O)[C@H](Cc3c[nH]c4ccccc34)NC(=O)[C@H](CC(C)C)NC(=O)[C@H](CCCNC(=N)N)NC(=O)[C@]3([H])CSSC[C@]([H])(NC(=O)[C@]([H])([C@@H](C)O)NC(=O)[C@H](Cc4c[nH]c5ccccc45)NC(=O)[C@H](CCSC)NC(=O)[C@H](Cc4c[nH]c5ccccc45)NC(=O)[C@H](CCCCN)NC(=O)[C@H](CCC(N)=O)NC(=O)[C@@H](NC(=O)[C@@H](N)Cc4ccc(O)cc4)CSSC[C@]([H])(NC1=O)C(=O)N[C@@H](CCC(=O)O)C(=O)NCC(=O)N[C@@H](CC(C)C)C(=O)N[C@@H](C(C)C)C(=O)N3)C(=O)N[C@@H](CC(=O)O)C(=O)N[C@@H](CO)C(=O)N[C@@H](C)C(=O)N[C@@H](CCCNC(=N)N)C(=O)N[C@@H](CCCCN)C(=O)N2 (HELM PEPTIDE1{Y.C.Q.K.W.M.W.T.C.D.S.A.R.K.C.C.E.G.L.V.C.R.L.W.C.K.K.K.[meL].I}$PEPTIDE1,PEPTIDE1,2:R3-16:R3|PEPTIDE1,PEPTIDE1,9:R3-21:R3|PEPTIDE1,PEPTIDE1,15:R3-25:R3$$$V2.0)",14.4,,8.79,2.8
"CSCC[C@@H]1NC(=O)[C@H](Cc2c[nH]c3ccccc23)NC(=O)[C@H](CCCCN)NC(=O)[C@H](CCC(N)=O)NC(=O)[C@@H](NC(=O)[C@@H](N)Cc2ccc(O)cc2)CSSC[C@@H]2NC(=O)[C@@H]3CSSC[C@@H](C(=O)N[C@@H](CCCCN)C(=O)N[C@@H](CCCCN)C(=O)N[C@@H](CCCCN)C(=O)N(C)[C@@H](CC(C)C)C(=O)N[C@@H](Cc4c[nH]c5ccccc45)C(=O)O)NC(=O)[C@H](Cc4c[nH]c5ccccc45)NC(=O)[C@H](CC(C)C)NC(=O)[C@H](CCCNC(=N)N)NC(=O)[C@H](CSSC[C@H](NC(=O)[C@H]([C@@H](C)O)NC(=O)[C@H](Cc4c[nH]c5ccccc45)NC1=O)C(=O)N[C@@H](CC(=O)O)C(=O)N[C@@H](CO)C(=O)N[C@@H](C)C(=O)N[C@@H](CCCNC(=N)N)C(=O)N[C@@H](CCCCN)C(=O)N3)NC(=O)[C@H](C(C)C)NC(=O)[C@H](CC(C)C)NC(=O)CNC(=O)[C@H](CCC(=O)O)NC2=O (HELM PEPTIDE1{Y.C.Q.K.W.M.W.T.C.D.S.A.R.K.C.C.E.G.L.V.C.R.L.W.C.K.K.K.[meL].W}$PEPTIDE1,PEPTIDE1,2:R3-16:R3|PEPTIDE1,PEPTIDE1,9:R3-21:R3|PEPTIDE1,PEPTIDE1,15:R3-25:R3$$$V2.0)",15.1,,9.04,2.8
